Measurements: ChEMBL document CHEMBL1143241, “Development of potent, allosteric dual Akt1 and Akt2 inhibitors with improved physical properties and cell activity” (Bioorg Med Chem Lett, 2008)
Values after ≈ are worked out from the molar mass of the structure shown.

Key:
[1] = target: T1, RAC-alpha serine/threonine-protein kinase (Homo sapiens, UniProt P31749); test: Inhibition of Akt1
Outline: (§1)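 In vitro enzyme inhibition assay following a previously reported protocol. Each IC50 is the average of at least three determinations.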

[2] = target: T2, RAC-beta serine/threonine-protein kinase (Homo sapiens, UniProt P31751); test: Inhibition of Akt2; outline: as §1
[3] = target: T3, RAC-gamma serine/threonine-protein kinase (Homo sapiens, UniProt Q9Y243); test: Inhibition of Akt3
[4] = target: T1, RAC-alpha serine/threonine-protein kinase; test: Inhibition of Akt1 by cell-based IPKA assay
[5] = target: T2, RAC-beta serine/threonine-protein kinase; test: Inhibition of Akt2 by cell-based IPKA assay
[6] = target: T3, RAC-gamma serine/threonine-protein kinase; test: Inhibition of Akt3 by cell-based IPKA assay
[7] = Inhibition of PKA; outline: as §1
[8] = Inhibition of PKC; outline: as §1
[9] = target: T4, Serine/threonine-protein kinase Sgk1 (Homo sapiens, UniProt O00141); test: Inhibition of SGK; outline: as §1
T4 sequence (O00141 whole entry): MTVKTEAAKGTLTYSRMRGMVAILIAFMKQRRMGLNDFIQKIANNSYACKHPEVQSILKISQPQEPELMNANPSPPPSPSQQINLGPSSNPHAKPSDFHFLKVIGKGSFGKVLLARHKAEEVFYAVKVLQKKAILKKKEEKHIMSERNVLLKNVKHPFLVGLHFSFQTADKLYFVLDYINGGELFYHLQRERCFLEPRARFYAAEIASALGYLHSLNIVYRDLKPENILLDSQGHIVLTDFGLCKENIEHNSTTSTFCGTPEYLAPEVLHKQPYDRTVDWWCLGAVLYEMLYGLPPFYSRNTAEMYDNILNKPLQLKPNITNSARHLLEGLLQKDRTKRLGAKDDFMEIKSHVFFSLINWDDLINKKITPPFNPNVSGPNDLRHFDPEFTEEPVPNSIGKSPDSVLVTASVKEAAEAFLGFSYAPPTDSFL

[10] = Solubility at pH 7.4 in 98% saline; type: physicochemical

T1 sequence (P31749 whole entry): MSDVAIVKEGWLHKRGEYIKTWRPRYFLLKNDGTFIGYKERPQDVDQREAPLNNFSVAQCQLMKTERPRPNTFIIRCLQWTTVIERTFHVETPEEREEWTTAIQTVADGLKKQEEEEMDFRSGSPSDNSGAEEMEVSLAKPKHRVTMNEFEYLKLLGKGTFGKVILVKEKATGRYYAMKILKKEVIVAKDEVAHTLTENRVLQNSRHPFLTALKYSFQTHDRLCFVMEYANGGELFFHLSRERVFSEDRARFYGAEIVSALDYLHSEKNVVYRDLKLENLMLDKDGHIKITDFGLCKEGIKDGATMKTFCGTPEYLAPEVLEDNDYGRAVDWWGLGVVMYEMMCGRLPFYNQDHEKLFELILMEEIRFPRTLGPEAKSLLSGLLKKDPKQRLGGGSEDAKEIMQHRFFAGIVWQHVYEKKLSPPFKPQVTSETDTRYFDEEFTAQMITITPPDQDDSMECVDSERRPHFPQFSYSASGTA
T2 sequence (P31751 whole entry): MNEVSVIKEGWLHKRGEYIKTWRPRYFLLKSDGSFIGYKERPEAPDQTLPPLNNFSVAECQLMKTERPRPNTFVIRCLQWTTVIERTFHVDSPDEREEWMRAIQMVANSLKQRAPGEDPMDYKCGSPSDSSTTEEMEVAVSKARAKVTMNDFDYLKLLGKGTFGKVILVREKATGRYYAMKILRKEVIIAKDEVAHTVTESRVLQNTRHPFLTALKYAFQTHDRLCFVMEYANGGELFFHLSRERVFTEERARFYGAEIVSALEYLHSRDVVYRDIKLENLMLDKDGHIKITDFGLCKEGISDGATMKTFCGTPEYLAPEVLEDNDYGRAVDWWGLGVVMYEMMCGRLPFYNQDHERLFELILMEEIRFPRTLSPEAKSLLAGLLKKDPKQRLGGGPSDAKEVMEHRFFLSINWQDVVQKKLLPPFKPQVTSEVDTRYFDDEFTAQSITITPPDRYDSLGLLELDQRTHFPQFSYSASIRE
T3 sequence (Q9Y243 whole entry): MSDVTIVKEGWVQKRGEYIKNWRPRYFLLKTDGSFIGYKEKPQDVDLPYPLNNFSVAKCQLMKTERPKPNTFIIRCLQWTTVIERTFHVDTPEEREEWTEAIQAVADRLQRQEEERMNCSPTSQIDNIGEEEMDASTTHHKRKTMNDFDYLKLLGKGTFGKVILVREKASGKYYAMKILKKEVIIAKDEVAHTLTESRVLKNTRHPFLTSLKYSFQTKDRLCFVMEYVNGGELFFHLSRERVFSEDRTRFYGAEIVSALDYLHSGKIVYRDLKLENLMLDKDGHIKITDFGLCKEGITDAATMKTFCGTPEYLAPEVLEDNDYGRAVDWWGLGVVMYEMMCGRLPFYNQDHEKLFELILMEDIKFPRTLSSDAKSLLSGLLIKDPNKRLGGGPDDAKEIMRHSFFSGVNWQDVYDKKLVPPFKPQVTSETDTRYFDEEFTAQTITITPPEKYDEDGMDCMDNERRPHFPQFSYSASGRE

| SMILES | IC50 [1] [µM] | IC50 [2] [µM] | IC50 [3] [µM] | IC50 [4] [µM] | IC50 [5] [µM] | IC50 [6] [µM] | IC50 [7] [µM] | IC50 [8] [µM] | IC50 [9] [µM] | solubility [10] [mg/mL] |
| --- | --- | --- | --- | --- | --- | --- | --- | --- | --- | --- |
| CCN(CC)CCNC(=O)c1ccc2nc(-c3ccccc3)c(-c3ccc(CN4CCC(n5c(=O)[nH]c6ccccc65)CC4)cc3)nc2c1 | 0.138 | 0.212 | 7.2 | 0.253 | 0.276 | > 10 | > 50 | > 50 | > 50 | 18 (≈ 27.5 mM) |
| CCN(CC)CCNC(=O)c1ccc2nc(-c3ccc(CN4CCC(n5c(=O)[nH]c6ccccc65)CC4)cc3)c(-c3ccccc3)nc2c1 | 0.458 | 0.359 | 7.4 | 0.368 | 0.617 | 8 | > 50 | > 50 | > 50 | 18 (≈ 27.5 mM) |
| O=c1[nH]c2ccccc2n1C1CCN(Cc2ccc(-c3nc4ccc(-c5nnn[nH]5)cc4nc3-c3ccccc3)cc2)CC1 | – | – | – | – | – | – | – | – | – | 18 (≈ 31.1 mM) |
| O=C(O)c1ccc2nc(-c3ccc(CN4CCC(n5c(=O)[nH]c6ccccc65)CC4)cc3)c(-c3ccccc3)nc2c1 | – | – | – | – | – | – | – | – | – | 18 (≈ 32.4 mM) |
| O=C(O)c1ccc2nc(-c3ccccc3)c(-c3ccc(CN4CCC(n5c(=O)[nH]c6ccccc65)CC4)cc3)nc2c1 | – | – | – | – | – | – | – | – | – | 18 (≈ 32.4 mM) |
| O=c1[nH]c2ccccc2n1C1CCN(Cc2ccc(-c3nc4cc(-c5nnn[nH]5)ccc4nc3-c3ccccc3)cc2)CC1 | – | – | – | – | – | – | – | – | – | 18 (≈ 31.1 mM) |
